Screening results (PubChem)
Compounds with a hit are over-represented: about 3.4% of the library has one in this group of screens.
VIM-2 inh: blocks Pseudomonas aeruginosa VIM-2 metallo-beta-lactamase; inhibition, % at 5.6 µM; purified VIM-2, nitrocefin hydrolysis, epi-absorbance fluorescence; 290,000 compounds, 0.89% hits;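 active = inhibition above the mean of all tested compounds plus 3 SD, cutoff set per screening run, cut at about 7.5% in these data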;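 note: red hydrolysis product quenches plate fluorescence so inhibitors raise well fluorescence; 0% = enzyme with DMSO and 100% = DMSO without enzyme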
IMP-1 inh: blocks Pseudomonas aeruginosa IMP-1 metallo-beta-lactamase; purified IMP-1, nitrocefin hydrolysis, epi-absorbance fluorescence; AID 1556; inhibition, % at 5.6 µM; 290,000 compounds, 0.45% hits;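 active = inhibition above the mean plus 3 SD of all compounds in the same screening run, cut at about 4.5% in these data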;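 note: 0% = IMP-1 with DMSO and 100% = DMSO wells lacking enzyme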
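Material – recombinant IMP-1 enzyme, purified · Amount – IMP-1 0.2 nM before substrate addition · Medium – HEPES buffer pH 7.1 with ZnSO4 and Brij 35 · Timing – 25 °C, 15 min preincubation, 25 min reaction · Measured by – plate fluorescence quenching by hydrolysis product, ex 480/em 530 nm · Read-out – percent enzyme inhibition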
ANO1 activ: activators or potentiators of mouse TMEM16A chloride channel; AID 623877; B-score at 10 µM; 340,000 compounds, 0.3% hits; HEK293 TMEM16A/YFP-H148Q/I152L, iodide quench fluorescence; hits give low values; Q8BHY3;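 active = fluorescence-ratio B-score plate-corrected deviation score at least 3 library SD below zero, with starting fluorescence score within 5 deviations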;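 note: channel opened by trigger with iodide after compound preincubation; score built on the fluorescence ratio of max minus min over baseline; more negative score means more quench and so TMEM16A activation or potentiation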
CHT PAM: human CHT allosteric activation; B-score at 10 µM; 310,000 compounds, 0.49% hits; Q9GZV3; CHT-expressing cells, membrane potential dye, choline EC20; hits give high values; LV-AA mutant CHT in HEK293 cells; AID 488977;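 active = initial fluorescence not abnormally high and integrated response B-score, plate-corrected, over 3 SD above library mean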
CHT inh: human CHT choline transport inhibition. Q9GZV3. CHT-expressing cells, membrane potential dye, choline response; hits give low values. B-score at 10 µM. 310,000 compounds, 0.86% hits;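 active = B-score over 3 SD under the library average, and starting fluorescence ratio not unusually high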;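 note: choline stimulus applied at its EC90 after an EC20 pre-addition; B-score computed on integrated fluorescence ratio after choline addition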
ANO1 block: mouse TMEM16A channel inhibition, primary screen; Q8BHY3; HEK293 TMEM16A/YFP iodide influx fluorescence, ionomycin; normalized B-score (activity score, 25-100; higher = stronger inhibition) at 10 µM; 310,000 compounds, 1.2% hits;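 active = ratio plate-corrected score three or more library SD toward inhibition, starting fluorescence score within five deviations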;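 note: score derived from kinetic fluorescence span divided by baseline fluorescence per well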
CHT activ conf: confirmation of human choline transporter (CHT) activators; shares compounds with CHT PAM; CHT-expressing cells, membrane potential dye fluorescence (FDSS); % of choline EC20–EC90 response window; HEK293 expressing CHT LV-AA mutant; choline added at its EC20; activation, % at 10 µM; 2,500 compounds, 91% hits;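 active = primary screen active, with duplicate mean activation above negative control mean plus 3 SD, cut at about 11% in these data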
HEK293 MP dye: counter-screen for CHT activators: effect in parental HEK293 cells | shares compounds with CHT PAM | membrane potential dye fluorescence (FDSS); measured after EC20 choline addition | ratio readout change at 10 µM, hits read low | 2,500 compounds, 62% hits | AID 623908;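 active = duplicate-averaged ratio beyond 3 SD from buffer wells, up or down, though filed actives are nearly all decreases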
* = called active by the depositor; i = inactive; nt = no result shown.

SMILES	VIM-2 inh	IMP-1 inh	ANO1 activ	CHT PAM	CHT inh	ANO1 block	CHT activ conf	HEK293 MP dye
COc1cc(-c2noc(C)c2C#Cc2ccccn2)cc(OC)c1OC	3	0	i	9.5*	i	i	30*	i
CCCc1nc2ccccc2c(C(=O)OC(C)C(=O)NCc2ccc3c(c2)OCO3)c1CC (configuration not stated)	-2	-3	i	7.7*	i	i	36*	i
Cc1sc2nc(CN3CCCC3)nc(N3CCC(C(N)=O)CC3)c2c1C	-2	-3	i	8.9*	i	i	67*	-54*
Cc1cc(C)c(C#N)c(SCc2cn3ccccc3n2)n1	1	-4	i	6.5*	i	i	51*	-46*
CCOC(=O)c1c(C)nc2sc3c(=O)n(-c4ccc(C(C)=O)cc4)nnc3c2c1-c1ccc(OC)cc1	-4	-1	i	i	i	i	nt	nt
Cc1cc(NC(=O)CSc2ccc3nnc(-c4cccnc4)n3n2)no1	-1	-4	i	9.3*	i	i	49*	-42*
CSCCC(NC(=O)c1ccc(Cl)c([N+](=O)[O-])c1)C(=O)N1CCN(C/C=C/c2ccccc2)CC1 (configuration not stated)	nt	nt	i	i	i	i	nt	nt
CCOC(=O)c1ccc2c(c1)n(CC)c(/C=C/N(C)c1ccccc1)[n+]2CC	-2	-2	i	7.4*	i	i	44*	-63*
CCOc1ccc(C(=O)N2CCC3(CC2)NCCc2[nH]cnc23)cc1OCC	1	-2	i	i	i	i	nt	nt
Cc1ccc(-c2cc3cccc[n+]3cc2-c2ccc(C)cc2)cc1	-2	-3	i	8.2*	i	i	63*	-39*
COc1cccc(C2CC(c3ccccc3OC)n3ncnc3N2)c1 (configuration not stated)	-4	-3	i	i	i	i	nt	nt
CCOc1ccc(S(=O)(=O)NCc2ccco2)c2ccccc12	1	-1	i	i	i	i	17*	i
COc1ccc(N(C)S(=O)(=O)c2cccc(C(=O)OCC(=O)c3c(N)n(C)c(=O)n(C)c3=O)c2)cc1	nt	nt	i	nt	nt	nt	nt	nt
O=C1CCCN1CCCNc1ncnc2c1[nH]c1ccc(Cl)cc12	3	4	i	i	i	i	nt	nt
c1ccc(CN2CCC(Nc3nc(-c4cccs4)nc4ccccc34)CC2)cc1	3	-3	i	i	i	i	23*	-48*
Cc1cc(N2CCN(CC(O)C(F)(F)F)CC2)c2ccccc2n1 (configuration not stated)	1	-1	i	i	i	i	72*	-72*
CCC(C)NC(=O)CCC(=O)Nc1ccc2nc(N3CCOCC3)cc(C)c2c1 (configuration not stated)	-3	-2	i	7.9*	i	i	59*	-59*
C=C1CCN(Cc2ccccc2)S(=O)(=O)c2ccccc21	nt	nt	i	9*	i	i	26*	i
Cc1ccc2c(c1)sc1nc(=O)ccn12	0	-2	i	i	i	i	40*	-38*
Cc1ccc2nc(Cl)c(/C=N/n3c(C)nnc3C)cc2c1	6	0	i	8*	i	i	43*	-54*
CCN(CC)CCCNc1nc2ccccc2[nH]1	-4	-3	i	7.8*	i	i	35*	-34*
O=C(N=C1SC2CS(=O)(=O)CC2N1c1ccccc1)c1cccc([N+](=O)[O-])c1 (configuration not stated)	nt	nt	i	nt	nt	nt	nt	nt
O=C(Nc1ccccc1N1CCN(C(=O)c2ccccc2)CC1)c1ccc([N+](=O)[O-])o1	-4	-4	i	nt	nt	nt	nt	nt
COC(=O)c1cc(CC(=O)c2ccc(O)cc2O)c(C)o1	-2	-2	i	i	i	i	nt	nt
